These results are taken from ChEMBL document CHEMBL1131076, “Synthesis of 9-deoxo-4''-deoxy-6,9-epoxyerythromycin derivatives: novel and acid-stable motilides” (1998).

Each structure is given as a SMILES string.

Holding throughout (format): functional
For one experiment, the species on record is Oryctolagus cuniculus. Nature of the experiment: Compound was evaluated for the prokinetic activity by measuring smooth muscle contractility from rabbit duodenum isolated tissue. In short, it runs like this: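 Isolated rabbit duodenum in vitro; records induction of well-coordinated smooth muscle contractions; potency given as pED50.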
The test system of the next experiment is Escherichia coli. Nature of the experiment: In vitro antibacterial activity against the Escherichia coli (No. of strains used :5).
The next experiment has as its system Streptococcus sp. Kind of experiment: In vitro antibacterial activity against the Streptococcus sp. (No. of strains used :4).
The next experiment concerns Staphylococcus aureus. Kind of experiment: In vitro antibacterial activity against the Staphylococcus aureus (No. of strains used :5).

Molecule `CC[C@H]1OC(=O)[C@H](C)[C@@H](OC2C[C@@](C)(OC)C[C@H](C)O2)[C@H](C)[C@@H](OC2O[C@H](C)C[C@H](N(C)Cc3ccccc3)[C@H]2O)[C@@]2(C)C[C@H](C)[C@H](O2)[C@H](C)[C@@H](O)[C@]1(C)O` (some centres not stated) had a pED50 in the experiment listed under Oryctolagus cuniculus of 4.
For the molecule `CC[C@H]1OC(=O)[C@H](C)[C@@H](OC2C[C@@](C)(OC)C[C@H](C)O2)[C@H](C)[C@@H](OC2O[C@H](C)C[C@H](N(C)C)[C@H]2O)[C@@]2(C)C[C@@H](C)[C@H](O2)[C@H](C)[C@@H](O)[C@]1(C)O` (some centres not stated), the pED50 in the experiment listed under Oryctolagus cuniculus came to 7.8.
On the same count and under the same terms, the same measure for `CC[C@H]1OC(=O)[C@H](C)[C@@H](OC2C[C@@](C)(OC)C[C@H](C)O2)[C@H](C)[C@@H](OC2O[C@H](C)C[C@H](N(C)CC)[C@H]2O)[C@@]2(C)CC(C)=C(O2)[C@H](C)[C@@H](O)[C@H]1C` (some centres not stated): 7.22; for `CC[C@H]1OC(=O)[C@H](C)[C@@H](OC2C[C@@](C)(OC)C[C@H](C)O2)[C@H](C)[C@@H](OC2O[C@H](C)C[C@H](N(C)CCN)[C@H]2O)[C@@]2(C)C[C@H](C)[C@H](O2)[C@H](C)[C@@H](O)[C@]1(C)O` (some centres not stated): 6.43.
Turning to `CC[C@H]1OC(=O)[C@H](C)[C@@H](OC2C[C@@](C)(OC)C[C@H](C)O2)[C@H](C)[C@@H](OC2O[C@H](C)C[C@H](N(C)C)[C@H]2O)[C@@]2(C)C[C@@H](C)[C@@H](O2)[C@H](C)[C@@H](O)[C@]1(C)O` (some centres not stated), the pED50 in the experiment listed under Oryctolagus cuniculus is recorded as 5.45.
As usually defined, the MIC is the smallest concentration in the dilution series that meets the test's criterion for growth inhibition. A low value points to inhibition by little substance. On to `CC[C@H]1OC(=O)[C@H](C)[C@@H](OC2C[C@@](C)(OC)C[C@H](C)O2)[C@H](C)[C@@H](OC2O[C@H](C)C[C@H](N(C)C)[C@H]2O)[C@@]2(C)C[C@H](C)[C@H](O2)[C@H](C)[C@@H](O)[C@]1(C)O` (some centres not stated), for which the MIC in the experiment on Escherichia coli, with Streptococcus sp. and in the experiment on Staphylococcus aureus was more than 100 µg/mL in each case. In the experiment listed under Oryctolagus cuniculus, the pED50 worked out at 7.93.
In turn, `CC[C@H]1OC(=O)[C@H](C)[C@@H](OC2C[C@@](C)(OC)C[C@H](C)O2)[C@H](C)[C@@H](OC2O[C@H](C)C[C@H](N(C)CC#N)[C@H]2O)[C@@]2(C)C[C@H](C)[C@H](O2)[C@H](C)[C@@H](O)[C@]1(C)O` (some centres not stated) showed a pED50 in the experiment filed under Oryctolagus cuniculus of 5.71.
In the experiment filed under Oryctolagus cuniculus, `CC[C@H]1OC(=O)[C@H](C)[C@@H](OC2C[C@@](C)(OC)C[C@H](C)O2)[C@H](C)[C@@H](OC2O[C@H](C)C[C@H](N(C)CCF)[C@H]2O)[C@@]2(C)C[C@H](C)[C@H](O2)[C@H](C)[C@@H](O)[C@]1(C)O` (some centres not stated) came in with a pED50 of 6.67.
On the same count and under the same terms, the same measure for `CC[C@H]1OC(=O)[C@H](C)[C@@H](OC2C[C@@](C)(OC)C[C@H](C)O2)[C@H](C)[C@@H](OC2O[C@H](C)C[C@H](NC)[C@H]2O)[C@@]2(C)C[C@H](C)[C@H](O2)[C@H](C)[C@@H](O)[C@]1(C)O` (some centres not stated): 7.64; for `CCCCN(C)[C@H]1C[C@@H](C)OC(O[C@@H]2[C@@H](C)[C@H](OC3C[C@@](C)(OC)C[C@H](C)O3)[C@@H](C)C(=O)O[C@H](CC)[C@@](C)(O)[C@H](O)[C@@H](C)[C@H]3O[C@]2(C)C[C@@H]3C)[C@@H]1O` (some centres not stated): 4.71.
As for `CC[C@H]1OC(=O)[C@H](C)[C@@H](OC2C[C@@](C)(OC)C[C@H](C)O2)[C@H](C)[C@@H](OC2O[C@H](C)C[C@H](N(C)CC)[C@H]2O)[C@@]2(C)C[C@H](C)[C@H](O2)[C@H](C)[C@@H](O)[C@]1(C)O` (some centres not stated), the minimum inhibitory concentration (MIC) in the experiment on Escherichia coli, in the experiment on Streptococcus sp. and with Staphylococcus aureus was more than 100 µg/mL each time. This molecule returned a pED50 in the experiment listed under Oryctolagus cuniculus of 8.54.
For the molecule `CC[C@H]1OC(=O)[C@H](C)[C@@H](OC2C[C@@](C)(OC)C[C@H](C)O2)[C@H](C)[C@@H](OC2O[C@H](C)C[C@H](N(C)CCO)[C@H]2O)[C@@]2(C)C[C@H](C)[C@H](O2)[C@H](C)[C@@H](O)[C@]1(C)O` (some centres not stated), the minimal inhibitory concentration (MIC) in the experiment with Escherichia coli, with Streptococcus sp. and against Staphylococcus aureus was more than 100 µg/mL each time. In the experiment listed under Oryctolagus cuniculus, this molecule displayed a pED50 of 8.11.
In turn, `CC[C@H]1OC(=O)[C@H](C)[C@@H](OC2C[C@@](C)(OC)C[C@H](C)O2)[C@H](C)[C@@H](OC2O[C@H](C)C[C@H](N(C)C(C)C)[C@H]2O)[C@@]2(C)C[C@H](C)[C@H](O2)[C@H](C)[C@@H](O)[C@]1(C)O` (some centres not stated) gave a pED50 in the experiment filed under Oryctolagus cuniculus of 7.75.
